The text below walks through data of publication PMC7156834 (Cancer Science, 2020).

As usually defined, the Kd is the constant that tells how readily two partners part at equilibrium.

The test system of assay [1] is survivin in MIA PaCa‐2 cells. The assay can be described thus: Western blot of survivin protein expression, MIA PaCa-2. It is filed as cell-based, human. To be noted: 40 µmol L^−1, 48 h, P = .366, without statistical significance, n = 3. For orientation: In western blotting, separated proteins are transferred to a membrane and probed.
In assay [2] the test system is survivin in MDA‐MB‐231 cells. Kind of assay: Western blot of survivin protein expression, MDA-MB-231. Type of assay: cell-based, human. Conditions: 10 or 40 μmol L^−1, 48 h, vs vehicle control, n = 3.
The target of assay [3] is recombinant human survivin (Homo sapiens, UniProt O15392). The assay can be described thus: Saturation binding assay of peptides to recombinant survivin protein. To be noted: QCM sensorgram, result in words. A digest of the protocol: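 Quartz crystal microbalance. Recombinant human survivin (40 μg/mL) amide-coupled to the gold electrode of the sensor chip, with the chip soaked in buffer. 8 μL aliquots of test peptide solutions (10–256 μmol L⁻¹ as injected) added sequentially to the cuvette. Frequency change monitored over time. Kd derived by kinetic analysis using a one-binding-site model.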

The subject of assay [4] is MCF‐10A cells. The assay can be described thus: Cell proliferation assay. To be noted: MTT, 1, 10 or 100 µmol L^−1, 48 h. It is filed as cell-based, human. The method in brief:
(§1)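 Cells treated 48 h with test compound at 1, 10 or 100 µmol L⁻¹, or with 1% DMSO solvent alone. Culture media: MIA PaCa-2 in low-glucose DMEM with 10% FBS; MCF-10A in DMEM/F-12 with 5% horse serum, EGF, insulin and hydrocortisone. MTT added for 4 h, then cells lysed in DMSO. OD read at 570 nm (650 nm correction). Viability expressed relative to DMSO-treated cells (100%). Mean ± SD, n = 5–6; Kruskal-Wallis test with Dunn's post hoc test.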

The test system of assay [5] is MIA PaCa‐2 cells. The assay can be described thus: Flow cytometry, annexin V-FITC/PI apoptosis. Type of assay: cell-based, human. To be noted: n = 3. A general note: A flow cytometer gives signals particle by particle.
In assay [6] the test system is human serum albumin (HSA). Kind of assay: QCM response to human serum albumin-immobilized sensor chip. Type of assay: binding. To be noted: QCM sensorgram, result in words. A digest of the protocol: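 Quartz crystal microbalance run with an HSA-immobilized sensor chip. Test compound added to the cuvette in successive portions, giving overall cuvette concentrations that start at 1 and 10 nmol L⁻¹. Frequency change recorded over time as the binding response.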

Assay [7] deals with cleaved caspase‐3 in MIA PaCa‐2 cells. The assay can be described thus: Western blot of cleaved caspase-3, MIA PaCa-2. To be noted: even at 10 µmol L^−1, 48 h, vs untreated cells, n = 3. Type of assay: cell-based, human.
Assay [8] has as its system MDA‐MB‐231 cells. Kind of assay: Cell proliferation assay. To be noted: MTT, different concentrations, 48 h. Type of assay: cell-based, human.
For assay [9], the system named is MIA PaCa‐2 cells. The assay can be described thus: Cell proliferation assay. It is filed as cell-based, human. Conditions: MTT, different concentrations, 48 h. A digest of the protocol:
as §1

For assay [10], the target named is T1, recombinant human survivin (human, UniProt O15392). Kind of assay: quartz crystal microbalance.
Assay [11] addresses T1, recombinant human survivin. Kind of assay: quartz crystal microbalance. This is another data set of the same source.

Like-named read-outs stand apart in the source and are kept apart here. No end group written: not given here.

T1 sequence (O15392 whole entry): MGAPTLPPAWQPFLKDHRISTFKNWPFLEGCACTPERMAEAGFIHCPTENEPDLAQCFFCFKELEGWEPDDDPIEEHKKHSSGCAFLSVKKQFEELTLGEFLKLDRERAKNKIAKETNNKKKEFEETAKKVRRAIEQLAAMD
recombinant human survivin (Homo sapiens, UniProt O15392), sequence (O15392 whole entry): as above

As for `CSCC[C@H](NC(=O)[C@H](CC(C)C)NC(=O)[C@H](CCCCN)NC(=O)[C@H](CCC(N)=O)NC(=O)[C@H](CC(=O)O)NC(=O)CCCCCNC(=O)[C@@H](CCCNC(=N)N)NC(=O)[C@@H](CCCNC(=N)N)NC(=O)[C@@H](CCCNC(=N)N)NC(=O)[C@@H](CCCNC(=N)N)NC(=O)[C@@H](CCCNC(=N)N)NC(=O)[C@@H](CCCNC(=N)N)NC(=O)[C@@H](CCCNC(=N)N)NC(=O)[C@@H](CCCNC(=N)N)NC(=O)[C@@H](CCCNC(=N)N)NC(C)=O)C(=O)N[C@@H](CCC(=O)O)C(=O)N[C@@H](Cc1ccccc1)C(N)=O` [r9‐INC16‐22], in assay [1], the “protein expression level of survivin in MIA PaCa‐2 cells” value is “apparently reduced the protein level”. Also, the “protein expression level of survivin in MDA‐MB‐231 cells” value in [2] is on record as “Neither the treatment with r9‐INC16‐22 at a concentration of 10 μmol L^−1 nor at 40 μmol L^−1 showed any significant decrease”. Also, the “QCM response to survivin-immobilized sensor chip” value in assay [3] is reported as “strongly responded to survivin in a dose‐dependent manner”. Besides, the “antiproliferative effect on MCF‐10A cells (in words)” value in [4] is “No marked antiproliferative effect”. Also, the early apoptosis rate was determined as 52.4% in assay [5] (MIA PaCa‐2, 10 μmol L^−1, 24 h) and 49.6% in assay [5] (MIA PaCa‐2, 50 μmol L^−1, 24 h). The “late apoptosis and necrosis rate” value in assay [5] (MIA PaCa‐2, 10 μmol L^−1, 24 h) is on record as 29.4%; in [5] (MIA PaCa‐2, 50 μmol L^−1, 24 h), 44.2%. Moreover, in [6], the “QCM response to HSA-immobilized sensor chip” value is “no significant response”. In addition, the “expression of cleaved caspase‐3 in MIA PaCa‐2 cells” value in assay [7] is “significantly increased”.
For the molecule “Ac-rrrrrrrrr-ahx-QLDMFKE-NH2 [r9‐scINC16‐22]”, the “antiproliferative effect on MDA‐MB‐231 cells (in words)” value in assay [8] was “no significant antiproliferative effect”. The “QCM response to survivin-immobilized sensor chip” value in [3] was “negligible response”. In [9], the “antiproliferative effect on MIA PaCa‐2 cells (in words)” value is recorded as “no significant antiproliferative effect”.
As to DQKLMEF-NH2 [INC_(16-22)], in assay [10], the Kd was 91.4 nM.
For the molecule QLDMFKE-NH2 [scINC_(16-22)], in assay [11], the Kd is above 300 nM.
Consider DNKDLVWL-NH2 [INC_(27-34)], for which, in [10], the Kd stood at 255 nM.
Still for that read-out and setting: the result for LVWLEEIQ-NH2 [INC_(31-38)] reads 108 nM.
The same measure, in the same setting: the result for GPIHLLEL-NH2 [INC_(7-14)] reads 214 nM.

B1: FITC-INC_(16-22) (peptide)
peptide: DQKLMEF
HELM: PEPTIDE1{[O=C1OC2(c3ccc(O)cc3Oc3cc(O)ccc32)c2ccc(NC(=S)[*:2])cc21].[O=C(CCCCCN[*:1])[*:2]].D.Q.K.L.M.E.F.[am]}$$$$V2.0
SMILES: CSCC[C@H](NC(=O)[C@H](CC(C)C)NC(=O)[C@H](CCCCN)NC(=O)[C@H](CCC(N)=O)NC(=O)[C@H](CC(=O)O)NC(=O)CCCCCNC(=S)Nc1ccc2c(c1)C(=O)OC21c2ccc(O)cc2Oc2cc(O)ccc21)C(=O)N[C@@H](CCC(=O)O)C(=O)N[C@@H](Cc1ccccc1)C(N)=O
With B1, the Kd in assay [11] came to 66 nM.
Take LCNMDNKD-NH2 [INC_(23-30)]: the dissociation constant Kd in assay [10] was 117 nM.
In the case of EEAERMFTR-NH2 [INC_(39-47)], the Kd in [10] came to 135 nM.
Consider DQKLMEFLCNMDNKDLVWL-NH2 [INC_(16-34)], for which, in assay [11], the Kd stood at 160 nM.
With CDQKLMEF-NH2 [INC_(15-22)], in assay [11], the Kd turned out to be 248 nM.
